# Starred links: 1 amine or outer side, 2 acyl side, 3 side chain; linkers in the order of their positions; H or OH if unused. Non-standard residues stand in square brackets, D forms with d. Residues, ends and D or L forms follow the SMILES beside them. *: point of attachment. X7 = CC(=O)N(C(=O)/C=C/c1ccc(F)cc1)[C@@H](Cc1ccc(F)cc1)C(=O)*; X8 = C#CC(=O)c1cccc(N([C@@H](Cc2ccc(F)cc2)C(=O)[*:2])[*:1])c1; X9 = CCC(=O)c1cccc(N([C@@H](Cc2ccc(F)cc2)C(=O)[*:2])[*:1])c1; X3 = CC(=O)N(C(=O)/C=C/c1ccccc1)[C@@H](Cc1ccc(F)cc1)C(=O)*; Phe(4-guanidino) = N=C(N)Nc1ccc(C[C@H](N)C(=O)O)cc1; Phe(4-F) = N[C@@H](Cc1ccc(F)cc1)C(=O)O; 1Nal = N[C@@H](Cc1cccc2ccccc12)C(=O)O; 2Nal = N[C@@H](Cc1ccc2ccccc2c1)C(=O)O; Benzoyl(4-Cl) = O=C(c1ccc(Cl)cc1)*; X10 = O=C(c1c[nH]c2ccccc12)*; X5 = O=C(c1cc2ccccc2[nH]1)*; Orn = NCCC[C@H](N)C(=O)O; Thz = O=C(O)[C@@H]1CSCN1; X2 = O=S(=O)(c1cccs1)*; βAla = NCCC(=O)O
# Biological target: T1, Proteinase-activated receptor 1 (Homo sapiens, UniProt P25116)
# T1 sequence (P25116 whole entry): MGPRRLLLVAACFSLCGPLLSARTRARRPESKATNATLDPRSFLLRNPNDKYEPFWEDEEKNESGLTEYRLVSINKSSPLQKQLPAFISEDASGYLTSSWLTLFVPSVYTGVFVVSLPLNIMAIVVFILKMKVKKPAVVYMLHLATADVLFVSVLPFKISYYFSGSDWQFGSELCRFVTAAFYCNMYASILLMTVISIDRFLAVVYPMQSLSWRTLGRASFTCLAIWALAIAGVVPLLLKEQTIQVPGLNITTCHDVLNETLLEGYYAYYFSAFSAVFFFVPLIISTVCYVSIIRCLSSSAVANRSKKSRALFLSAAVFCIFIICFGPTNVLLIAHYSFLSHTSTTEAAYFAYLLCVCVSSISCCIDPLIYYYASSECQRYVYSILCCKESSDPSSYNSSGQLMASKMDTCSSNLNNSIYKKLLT
row,IC50 [nM],Compound
1,23,CC#Cc1ccccc1C(=O)N(C(C)=O)[C@@H](Cc1ccc(F)cc1)C(=O)N[C@@H](Cc1ccc(NC(=N)N)cc1)C(=O)N[C@@H](CC(C)C)C(=O)N[C@@H](CCCN=C(N)N)C(N)=O
2,470,CC(=O)N(C(=O)/C=C/c1ccccc1)[C@@H](Cc1ccc(F)cc1)C(=O)N[C@@H](Cc1c[nH]cn1)C(=O)N[C@@H](CC(C)C)C(=O)N[C@@H](CCCN=C(N)N)C(N)=O
3,1000,CC(=O)N(C(=O)c1ccccc1N)[C@@H](Cc1ccc(F)cc1)C(=O)N[C@@H](Cc1ccc(NC(=N)N)cc1)C(=O)N[C@@H](CC(C)C)C(=O)N[C@@H](CCCN=C(N)N)C(N)=O
4,35,CCCCC/C=C/CC(=O)N(C(C)=O)[C@@H](Cc1ccc(F)cc1)C(=O)N[C@@H](Cc1ccc(NC(=N)N)cc1)C(=O)N[C@@H](CC(C)C)C(=O)N[C@@H](CCCN=C(N)N)C(N)=O
5,28,CC(=O)N(C(=O)/C=C/c1ccccc1)[C@@H](Cc1ccc(F)cc1)C(=O)N[C@@H](CCCN=C(N)N)C(=O)N[C@@H](CC(C)C)C(=O)N[C@@H](CCCN=C(N)N)C(N)=O
6,25,CC(=O)N(C(=O)/C=C/c1ccc(F)cc1)[C@@H](Cc1ccc(F)cc1)C(=O)N[C@@H](Cc1ccc(NC(=N)N)cc1)C(=O)N[C@@H](CC(C)C)C(=O)N[C@@H](CCCN=C(N)N)C(=O)N[C@@H](CCCN)C(=O)CC(N)=O
7,28,CC(=O)N(C(=O)/C=C/c1ccccc1)[C@@H](Cc1ccc(F)cc1)C(=O)N[C@@H](CCN=C(N)N)C(=O)N[C@@H](CC(C)C)C(=O)N[C@@H](CCCN=C(N)N)C(N)=O
8,12,CC(=O)N(C(=O)/C=C/c1ccccc1)[C@@H](Cc1ccc(F)cc1)C(=O)N[C@@H](CCCCN=C(N)N)C(=O)N[C@@H](CC(C)C)C(=O)N[C@@H](CCCN=C(N)N)C(N)=O
9,3440,CC(=O)N(C(=O)/C=C/c1ccccc1)[C@@H](Cc1cccnc1)C(=O)N[C@@H](Cc1ccc(NC(=N)N)cc1)C(=O)N[C@@H](CC(C)C)C(=O)N[C@@H](CCCN=C(N)N)C(N)=O
10,42,CC(=O)N(C(=O)/C=C/c1ccccc1)[C@@H](Cc1cccs1)C(=O)N[C@@H](Cc1ccc(NC(=N)N)cc1)C(=O)N[C@@H](CC(C)C)C(=O)N[C@@H](CCCN=C(N)N)C(N)=O
11,93,CC(=O)N(C(=O)/C=C/c1ccccc1)[C@@H](CC1CCCCC1)C(=O)N[C@@H](Cc1ccc(NC(=N)N)cc1)C(=O)N[C@@H](CC(C)C)C(=O)N[C@@H](CCCN=C(N)N)C(N)=O
12,160,CC(=O)N(c1cccc(F)c1)[C@@H](Cc1ccc(F)cc1)C(=O)N[C@@H](Cc1ccc(NC(=N)N)cc1)C(=O)N[C@@H](CC(C)C)C(=O)N[C@@H](CCCN=C(N)N)C(N)=O
13,680,CC(=O)N(c1ccccc1)[C@@H](Cc1ccc(F)cc1)C(=O)N[C@@H](Cc1ccc(NC(=N)N)cc1)C(=O)N[C@@H](CC(C)C)C(=O)N[C@@H](CCCN=C(N)N)C(N)=O
14,110,CC(=O)N(c1cccc(Cl)c1)[C@@H](Cc1ccc(F)cc1)C(=O)N[C@@H](Cc1ccc(NC(=N)N)cc1)C(=O)N[C@@H](CC(C)C)C(=O)N[C@@H](CCCN=C(N)N)C(N)=O
15,630,CC(=O)N(C(=O)/C=C/c1ccccc1)[C@@H](Cc1ccc(F)cc1)C(=O)N[C@@H](CCc1ccccc1)C(=O)N[C@@H](CC(C)C)C(=O)N[C@@H](CCCN=C(N)N)C(N)=O
16,1630,CC(=O)N(C(=O)Cc1cccc2ccccc12)[C@@H](Cc1ccc(F)cc1)C(=O)N[C@@H](Cc1ccc(NC(=N)N)cc1)C(=O)N[C@@H](CC(C)C)C(=O)N[C@@H](CCCN=C(N)N)C(N)=O

row,IC50 [nM],Compound
1,246,CC(=O)N(C(=O)/C=C/c1ccccc1)[C@@H](Cc1ccc(F)cc1)C(=O)N[C@@H](Cc1ccc2ccccc2c1)C(=O)N[C@@H](CC(C)C)C(=O)N[C@@H](CCCN=C(N)N)C(N)=O
2,1530,CC(=O)N(C(=O)/C=C/c1ccc(-c2ccccc2)cc1)[C@@H](Cc1ccc(F)cc1)C(=O)N[C@@H](Cc1ccc(NC(=N)N)cc1)C(=O)N[C@@H](CC(C)C)C(=O)N[C@@H](CCCN=C(N)N)C(N)=O
3,4,C#CC(=O)c1cccc(N(C(C)=O)[C@@H](Cc2ccc(F)cc2)C(=O)N[C@@H](Cc2ccc(NC(=N)N)cc2)C(=O)N[C@@H](CC(C)C)C(=O)N[C@@H](CCCN=C(N)N)C(=O)N[C@@H](CCCN=C(N)N)C(N)=O)c1 (Ac-[X8][Phe(4-guanidino)]LRR-NH2)
4,9,CCC(=O)c1cccc(N(C(C)=O)[C@@H](Cc2ccc(F)cc2)C(=O)N[C@@H](Cc2ccc(NC(=N)N)cc2)C(=O)N[C@@H](CC(C)C)C(=O)N[C@@H](CCCN=C(N)N)C(=O)N[C@@H](CCCN=C(N)N)C(N)=O)c1 (Ac-[X9][Phe(4-guanidino)]LRR-NH2)
5,8950,CC(C)C[C@H](NC(=O)[C@H](Cc1ccc(NC(=N)N)cc1)NC(=O)[C@H](Cc1ccc(F)cc1)NS(=O)(=O)c1cccs1)C(=O)N[C@@H](CCCN=C(N)N)C(N)=O (X2-[Phe(4-F)][Phe(4-guanidino)]LR-NH2)
6,7.5,CC(=O)N(C(=O)/C=C/c1ccccc1)[C@@H](Cc1ccc(F)cc1)C(=O)N[C@@H](Cc1ccc(NC(=N)N)cc1)C(=O)N[C@@H](CC(C)C)C(=O)N[C@@H](CCCN=C(N)N)C(=O)N[C@@H](CCCN=C(N)N)C(N)=O (X3-[Phe(4-guanidino)]LRR-NH2)
7,6.6,CC(=O)N(C(=O)/C=C/c1ccccc1)[C@@H](Cc1ccc(F)cc1)C(=O)N[C@@H](Cc1ccc(NC(=N)N)cc1)C(=O)N[C@@H](CC(C)C)C(=O)N[C@@H](CCCN=C(N)N)C(=O)N[C@@H](CCCN)C(N)=O (X3-[Phe(4-guanidino)]LR[Orn]-NH2)
8,24,CC(C)C[C@H](NC(=O)[C@H](Cc1ccc(NC(=N)N)cc1)NC(=O)[C@H](Cc1ccc(F)cc1)NC(=O)c1cc2ccccc2[nH]1)C(=O)N[C@@H](CCCN=C(N)N)C(N)=O (X5-[Phe(4-F)][Phe(4-guanidino)]LR-NH2)
9,19,CC(=O)N(C(=O)/C=C/c1ccc(F)cc1)[C@@H](Cc1ccc(F)cc1)C(=O)N[C@@H](Cc1ccc(NC(=N)N)cc1)C(=O)N[C@@H](CC(C)C)C(=O)N[C@@H](CCCN=C(N)N)C(=O)N[C@@H](CCCN=C(N)N)C(N)=O (X7-[Phe(4-guanidino)]LRR-NH2)
10,19,CC(C)C[C@H](NC(=O)[C@H](Cc1ccc(NC(=N)N)cc1)NC(=O)[C@H](Cc1ccc(F)cc1)NC(=O)c1c[nH]c2ccccc12)C(=O)N[C@@H](CCCN=C(N)N)C(N)=O (X10-[Phe(4-F)][Phe(4-guanidino)]LR-NH2)
11,20,CC(=O)N(C(=O)/C=C/c1ccc(F)cc1)[C@@H](Cc1ccc(F)cc1)C(=O)N[C@@H](Cc1ccc(NC(=N)N)cc1)C(=O)N[C@@H](CC(C)C)C(=O)N[C@@H](CCCN=C(N)N)C(N)=O (stereo in doubt; 43)
12,34,CC(=O)N(C(=O)/C=C/c1ccc(C)cc1)[C@@H](Cc1ccc(F)cc1)C(=O)N[C@@H](Cc1ccc(NC(=N)N)cc1)C(=O)N[C@@H](CC(C)C)C(=O)N[C@@H](CCCN=C(N)N)C(N)=O (stereo in doubt; 45)
13,23,CC(=O)N(C(=O)/C=C/c1ccc(F)cc1)[C@@H](Cc1ccc(F)cc1)C(=O)N[C@@H](Cc1ccc(NC(=N)N)cc1)C(=O)N[C@@H](CC(C)C)C(=O)N[C@@H](CCCN=C(N)N)C(N)=O (stereo in doubt; 62)
14,43,CC(=O)N(C(=O)/C=C/c1ccc(C)cc1)[C@@H](Cc1ccc(F)cc1)C(=O)N[C@@H](Cc1ccc(NC(=N)N)cc1)C(=O)N[C@@H](CC(C)C)C(=O)N[C@@H](CCCN=C(N)N)C(N)=O (stereo in doubt; 63)
15,26,CC(C)C[C@H](NC(=O)[C@H](Cc1ccc(NC(=N)N)cc1)NC(=O)[C@H](Cc1ccc(F)cc1)NC(=O)c1ccc(Cl)cc1)C(=O)N[C@@H](CCCN=C(N)N)C(N)=O ({Benzoyl(4-Cl)}-[Phe(4-F)][Phe(4-guanidino)]LR-NH2)

# Tested on: not listed separately
# Assay: Concentration to stimulate human platelet aggregation
# Type: functional
# Procedure, shortened: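 Peptides were added alone to gel-filtered human platelets, and aggregation was read by microtiter turbidity. EC₅₀ is the concentration stimulating 50% of maximum aggregation. N is the number of determinations. A peptide is called a partial agonist where maximum aggregation was not reached experimentally.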
row,EC50 [nM],Compound
1,400,CC(C)C[C@H](NC(=O)[C@H](CC(C)C)NC(=O)[C@H](Cc1ccccc1)NC(=O)[C@@H](N)CO)C(=O)N[C@@H](CCCN=C(N)N)C(N)=O
2,130,CC(C)C[C@H](NC(=O)[C@H](CC(C)C)NC(=O)[C@H](Cc1ccc(F)cc1)NC(=O)[C@@H](N)CO)C(=O)N[C@@H](CCCN=C(N)N)C(N)=O
3,18000,CC(C)C[C@H](NC(=O)[C@H](CC(C)C)NC(=O)[C@H](Cc1ccc(N)cc1)NC(=O)[C@@H](N)CO)C(=O)N[C@@H](CCCN=C(N)N)C(N)=O
4,> 300000,CC(C)C[C@H](NC(=O)[C@H](CC(C)C)NC(=O)[C@H](Cc1ccc(NC(=N)N)cc1)NC(=O)[C@@H](N)CO)C(=O)N[C@@H](CCCN=C(N)N)C(N)=O
5,> 300000,CC(C)C[C@H](NC(=O)[C@H](CC(C)C)NC(=O)[C@H](CCc1ccccc1)NC(=O)[C@@H](N)CO)C(=O)N[C@@H](CCCN=C(N)N)C(N)=O
6,9270,CC(C)C[C@H](NC(=O)[C@H](CC(C)C)NC(=O)[C@H](Cc1ccc(I)cc1)NC(=O)[C@@H](N)CO)C(=O)N[C@@H](CCCN=C(N)N)C(N)=O
7,> 300000,CC(=O)N1CSC[C@H]1C(=O)N[C@@H](Cc1ccccc1)C(=O)N[C@@H](CC(C)C)C(=O)N[C@@H](CC(C)C)C(=O)N[C@@H](CCCN=C(N)N)C(N)=O (Ac-[Thz]FLLR-NH2)
8,1800,CC(=O)NCCC(=O)N[C@@H](Cc1ccccc1)C(=O)N[C@@H](CC(C)C)C(=O)N[C@@H](CC(C)C)C(=O)N[C@@H](CCCN=C(N)N)C(N)=O (Ac-[βAla]FLLR-NH2)
9,160,CC(C)C[C@H](NC(=O)[C@H](Cc1cccc2ccccc12)NC(=O)[C@H](Cc1ccc(F)cc1)NC(=O)[C@@H](N)CO)C(=O)N[C@@H](CCCN=C(N)N)C(N)=O (H-S[Phe(4-F)][1Nal]LR-NH2)
10,80,CC(C)C[C@H](NC(=O)[C@H](Cc1ccc2ccccc2c1)NC(=O)[C@H](Cc1ccc(F)cc1)NC(=O)[C@@H](N)CO)C(=O)N[C@@H](CCCN=C(N)N)C(N)=O (H-S[Phe(4-F)][2Nal]LR-NH2)

# From ChEMBL document CHEMBL1129588, “Development of potent thrombin receptor antagonist peptides” (J Med Chem, 1996)
